Screening data from PubChem BioAssay.
Most compounds without a hit are left out; they make up all but 4.7% or so of the library.
MrgX1 allo act – allosterically activates human MrgX1 receptor signaling; Q96LB2; MrgX1-HEK293, Fluo-4 calcium flux, FDSS; stronger effect = higher value; B-score at 10 µM; 0.63% of 310,000 active; AID 588675;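 active = plate-corrected calcium response at least 3 library SD above typical, normal starting fluorescence, not activating the receptor alone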;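 note: compound read alongside a low EC10 to EC30 dose of BAM8-22 agonist; peak minus trough fluorescence over baseline measured at the second addition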
KCC2 mod – modulators of human KCC2 chloride dependent transport. B-score of Tl+ flux slope (higher = more flux/activation; lower = inhibition) at 10 µM. 2.2% of 190,000 active. Q9H2X9. KCC2 cells, thallium flux FluoZin-2 fluorescence;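 active = thallium flux slope and its plate-corrected score both differing from the plate sample mean at a set confidence after two filtering rounds, in either direction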;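 note: slope of fluorescence scaled to starting intensity during 10 to 20 s after thallium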
Target sequence (Q9H2X9 whole entry, looked up): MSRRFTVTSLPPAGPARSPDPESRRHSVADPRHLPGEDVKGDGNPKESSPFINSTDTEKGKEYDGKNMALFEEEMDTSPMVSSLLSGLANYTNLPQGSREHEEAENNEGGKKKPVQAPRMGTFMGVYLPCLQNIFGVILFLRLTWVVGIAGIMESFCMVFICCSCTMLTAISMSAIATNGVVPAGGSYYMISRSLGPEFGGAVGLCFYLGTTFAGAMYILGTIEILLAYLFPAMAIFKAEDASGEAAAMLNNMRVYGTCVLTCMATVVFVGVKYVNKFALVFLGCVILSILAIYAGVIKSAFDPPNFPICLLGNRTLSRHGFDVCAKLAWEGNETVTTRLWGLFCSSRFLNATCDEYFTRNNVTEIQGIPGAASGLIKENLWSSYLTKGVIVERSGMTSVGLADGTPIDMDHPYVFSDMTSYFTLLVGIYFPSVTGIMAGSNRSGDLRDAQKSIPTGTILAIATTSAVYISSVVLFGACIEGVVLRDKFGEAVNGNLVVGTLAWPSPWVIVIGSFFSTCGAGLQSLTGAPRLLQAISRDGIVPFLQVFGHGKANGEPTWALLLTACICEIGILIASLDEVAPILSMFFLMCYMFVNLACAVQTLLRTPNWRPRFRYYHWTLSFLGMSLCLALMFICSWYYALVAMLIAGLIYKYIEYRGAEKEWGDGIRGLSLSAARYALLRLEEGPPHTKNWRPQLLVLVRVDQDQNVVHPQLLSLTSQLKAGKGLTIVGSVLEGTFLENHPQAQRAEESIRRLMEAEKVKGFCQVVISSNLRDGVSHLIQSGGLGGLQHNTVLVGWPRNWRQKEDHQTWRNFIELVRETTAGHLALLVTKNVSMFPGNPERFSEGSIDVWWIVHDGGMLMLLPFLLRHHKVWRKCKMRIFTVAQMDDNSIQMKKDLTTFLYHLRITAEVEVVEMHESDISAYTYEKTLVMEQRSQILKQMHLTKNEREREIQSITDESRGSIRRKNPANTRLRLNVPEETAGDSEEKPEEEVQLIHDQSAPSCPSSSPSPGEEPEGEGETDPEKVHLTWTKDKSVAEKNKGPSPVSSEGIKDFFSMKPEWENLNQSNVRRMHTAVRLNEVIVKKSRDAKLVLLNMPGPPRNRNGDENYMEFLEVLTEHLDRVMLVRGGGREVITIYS
RGS4 act – RGS4 potentiation or activation; AID 463111; 0.92% of 310,000 active; B-score at 10 µM; HEK293 M3R/inducible RGS4, carbachol calcium flux Fluo4; stronger effect = lower value;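 active = B-score of the integrated calcium signal more than 4 SD below the library mean, with starting fluorescence not abnormally high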;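 note: negative B-score means reduced calcium response which marks RGS4 activation or potentiation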
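Detection: kinetic calcium fluorescence imaging with Fluo4-AM dye, 2 µM / Material: HEK293 cells with stable M3R and inducible RGS4 / Schedule: recording 10 s baseline at 1 Hz, 100 s post-agonist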
MrgX1 antag – blocks BAM8-22 activation of human MrgX1 receptor. Q96LB2. MRGX1-HEK293 calcium flux, Fluo-4, BAM8-22 antagonism; stronger effect = lower value. B-score at 10 µM. 1.3% of 310,000 active. AID 588676;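 active = calcium-response B-score plate-corrected more than 3 library SD below zero, starting fluorescence within 5 deviations, no agonist response on first addition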;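 note: peak minus trough fluorescence over baseline after final BAM8-22 challenge near maximal dose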
MrgX1 agonist – agonists of human MrgX1 receptor | 0.44% of 310,000 active | MrgX1-HEK293 cells, Fluo-4 calcium fluorescence, agonist mode; stronger effect = higher value | Q96LB2 | B-score at 10 µM;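 active = calcium response B-score plate-corrected fluorescence ratio at least 3 library SD, with starting fluorescence B-score inside 5 SD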
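times = overnight plating, then 30 min 37 °C plus 30 min room-temperature dye loading | assay system = stable human MrgX1 HEK293 cell line | input = fifteen thousand cells per well | signal = kinetic calcium dye fluorescence, Fluo-4 NW | dosing = compound delivered in addition one of three | read-out = B-scored fluorescence response ratio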
RGS4 inh – human RGS4 inhibition; P49798; B-score at 10 µM; 0.45% of 310,000 active; HEK293 M3R/RGS4 inducible, Fluo-4 calcium flux; stronger effect = higher value; triggered by carbachol at its EC20; AID 463165;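 active = B-score, a plate-corrected calcium signal, over three deviations above library mean, with baseline fluorescence within five deviations of library mean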;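 note: RGS4 expression induced by doxycycline in cells with stable M3 receptor; B-score is computed from the integrated fluorescence ratio over baseline after carbachol; higher B-score means a larger calcium signal and so more RGS4 inhibition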
KCC2 secondary – KCC2 (human) modulation, secondary assay; shares compounds with KCC2 mod; HEK293-KCC2, thallium flux, FluoZin2 fluorescence; stronger effect = higher value; normalised thallium flux (F/F0 slope) at 10 µM; 15% of 3,700 active;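 active = thallium flux slope above the same plate's solvent-only control mean plus 3 SD; inconclusive = the two replicate wells disagree; inactive = no significant difference from solvent-only control wells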
KCC2 bumet counter – bumetanide-insensitive thallium flux in KCC2 cells with ouabain, counter-screen; shares compounds with KCC2 mod; HEK293-KCC2 + bumetanide/ouabain, thallium flux FluoZin2; stronger effect = higher value; normalized thallium flux at 10 µM; 49% of 3,700 active; AID 1714;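 active = thallium entry rate above the same plate's blocked-transporter control wells by more than 3 SD; inconclusive = the two repeat wells disagree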;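 note: raw slope of fluorescence over initial fluorescence between 10 and 20 s after thallium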
KCC2 sec2 – KCC2 (human) modulation, second secondary assay. 23% of 3,700 active. AID 1715. normalized thallium flux at 10 µM. shares compounds with KCC2 mod. HEK293-KCC2, thallium flux FluoZin2 fluorescence; actives lie on both sides; F/F0 rise rate, 10–20 s post-thallium;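 active = thallium flux slope more than 3 SD above or below the plate's solvent-only control mean, mostly below; inconclusive = the two repeat wells disagreed; inactive = no significant shift from solvent-only controls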;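 note: raw slope with 0.1% DMSO as baseline and bumetanide as block control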
HEK293 Tl flux – parental HEK flux effect, counter-screen; thallium flux rate (normalised fluorescence) at 10 µM; HEK293 parental cells, thallium flux FluoZin2, ouabain; baseline-ratio fluorescence slope, 10–20 s after thallium; 46% of 3,700 active; shares compounds with KCC2 mod;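 active = thallium flux rate significantly above the same plate's solvent-only control wells, beyond their mean plus 3 SD; inconclusive = the two replicate wells gave conflicting results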
KCC2 ouabain – modulates human KCC2 on retest with ouabain | 48% of 3,700 active | raw Tl+ flux slope (below DMSO = inhibition, above = activation) at 10 µM | shares compounds with KCC2 mod | HEK293-KCC2, thallium flux FluoZin2 fluorescence; bidirectional: low = inhibitor, high = activator;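 active = thallium flux slope beyond 3 SD from same-plate DMSO control mean in most replicates, usually higher, sometimes lower; inconclusive = repeat tests gave conflicting results; inactive = no significant difference from controls in most replicates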;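 note: slope of initial-normalized fluorescence between seconds 10 and 20 after thallium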
HEK counter2 – acts in parental HEK cells, second KCC2 counter-screen. 33% of 3,700 active. thallium flux slope at 10 µM. shares compounds with KCC2 mod. HEK293 parental, thallium flux FluoZin-2 fluorescence slope;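 active = thallium flux slope above the same plate's solvent-control mean plus 3 SD in both duplicate wells; inconclusive = duplicate wells that disagreed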;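 note: run without ouabain in cells lacking the KCC2 cotransporter; slope of fluorescence scaled to its starting value between 10 and 20 s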
The depositor's hits bear a star.

`CC(=O)N1CCCN(Cc2cn(-c3ccc(C)cc3)nc2-c2ccc(F)cc2)CC1` gave MrgX1 allo act inactive, KCC2 mod 0.57, RGS4 act inactive, MrgX1 antag inactive, MrgX1 agonist inactive and RGS4 inh inactive.
For CCc1ccc(Nc2nnc(SC3CCOC3=O)s2)cc1 (configuration not stated) the results were MrgX1 allo act inactive, KCC2 mod -5.3*, RGS4 act inactive, MrgX1 antag inactive, MrgX1 agonist inactive, RGS4 inh inactive, KCC2 secondary 0.0064, KCC2 bumet counter inconclusive, KCC2 sec2 0.023*, HEK293 Tl flux 0.0068, KCC2 ouabain inconclusive and HEK counter2 0.01.
Cc1cccc(C(=O)NNC(=O)c2ccc(-c3ccccc3)cc2)c1 was read as MrgX1 allo act inactive, RGS4 act inactive, MrgX1 antag inactive, MrgX1 agonist inactive and RGS4 inh inactive.
CCN(CC)c1ccc(NC(=S)NC(=O)c2cccs2)cc1 was read as MrgX1 allo act inactive, KCC2 mod 21*, RGS4 act inactive, MrgX1 antag inactive, MrgX1 agonist inactive, RGS4 inh inactive, KCC2 secondary 0.016*, KCC2 bumet counter 0.079*, KCC2 sec2 0.038, HEK293 Tl flux 0.084*, KCC2 ouabain 0.051* and HEK counter2 0.02*.
For CC(C)c1nc2c(c(=O)c3ccccc3n2C)c(=O)n1CCc1ccccc1 the results were MrgX1 allo act inactive, KCC2 mod -4.4*, RGS4 act inactive, MrgX1 antag inactive, MrgX1 agonist inactive, RGS4 inh inactive, KCC2 secondary 0.01, KCC2 bumet counter 0.022*, KCC2 sec2 0.032, HEK293 Tl flux 0.012*, KCC2 ouabain 0.021 and HEK counter2 0.011.
For CCCCCCCCn1c2c(c(=N)c3ccccc31)CCC2 the results were KCC2 mod -0.77, RGS4 act inactive and RGS4 inh inactive.
`C[n+]1ccn(CC(=O)c2cc(C(C)(C)C)c(O)c(C(C)(C)C)c2)c1` gave MrgX1 allo act inactive, RGS4 act inactive, MrgX1 antag inactive, MrgX1 agonist inactive and RGS4 inh inactive.
Screening CC1=C(C#N)C(c2ccoc2)C(C(=O)OCc2ccccc2)=C(N)S1 (configuration not stated) returned MrgX1 allo act inactive, KCC2 mod -0.81, RGS4 act inactive, MrgX1 antag inactive, MrgX1 agonist inactive and RGS4 inh inactive.
`O=c1c2[nH]cnc2n(-c2cccc(F)c2)c(=O)n1Cc1ccccc1` gave MrgX1 allo act inactive, RGS4 act inactive, MrgX1 antag inactive, MrgX1 agonist inactive and RGS4 inh inactive.
`CCOc1cccc(-c2nnc3sc(COc4ccc(Cl)cc4)nn23)c1` gave MrgX1 allo act inactive, KCC2 mod -3.6*, RGS4 act inactive, MrgX1 antag inactive, MrgX1 agonist inactive, RGS4 inh inactive, KCC2 secondary 0.019, KCC2 bumet counter 0.0046, KCC2 sec2 0.028, HEK293 Tl flux 0.0072, KCC2 ouabain 0.014 and HEK counter2 0.01.
Screening COc1ccc(Cl)cc1C(=O)NNC(=O)c1ccncc1 returned MrgX1 allo act inactive, RGS4 act inactive, MrgX1 antag inactive, MrgX1 agonist inactive and RGS4 inh inactive.
Screening O=C(C1CCCCC1)N1CCCC(c2nc3c(nnn3Cc3ccccc3)c(=O)[nH]2)C1 (configuration not stated) returned MrgX1 allo act inactive, RGS4 act inactive, MrgX1 antag inactive, MrgX1 agonist inactive, RGS4 inh inactive, KCC2 secondary 0.0058, KCC2 bumet counter inconclusive, KCC2 sec2 0.026*, HEK293 Tl flux 0.0061*, KCC2 ouabain 0.016* and HEK counter2 inconclusive.
CC1CCCN(C(=O)CCCn2c(=S)[nH]c3ccccc3c2=O)C1 (configuration not stated) was read as MrgX1 allo act inactive, KCC2 mod 3.2*, RGS4 act inactive, MrgX1 antag inactive, MrgX1 agonist inactive, RGS4 inh inactive, KCC2 secondary 0.007, KCC2 bumet counter 0.0099*, KCC2 sec2 0.032, HEK293 Tl flux 0.0099*, KCC2 ouabain inconclusive and HEK counter2 0.012*.
`O=C(NNC(=S)Nc1ccccc1)c1ccco1` gave MrgX1 allo act inactive, KCC2 mod 1.6, RGS4 act inactive, MrgX1 antag inactive, MrgX1 agonist inactive and RGS4 inh inactive.
Screening O=C(Nc1nnc(-c2ccncc2)o1)c1ccc(Br)s1 returned MrgX1 allo act inactive, KCC2 mod 4.6*, RGS4 act inactive, MrgX1 antag inactive, MrgX1 agonist inactive, RGS4 inh inactive, KCC2 secondary 0.017, KCC2 bumet counter 0.0096*, KCC2 sec2 0.031, HEK293 Tl flux 0.014*, KCC2 ouabain 0.02 and HEK counter2 0.015*.
Cc1ccc(Nc2nc3nonc3[nH]c2=O)cc1 was read as MrgX1 allo act inactive, KCC2 mod -1.9, RGS4 act inactive, MrgX1 antag inactive, MrgX1 agonist inactive and RGS4 inh inactive.
